Measurements from ChEMBL document CHEMBL1649516, “Pyrazolopyrimidinediones are selective agents for Helicobacter pylori that suppress growth through inhibition of glutamate racemase (MurI)” (2009).
In brackets after ≈: the same amount, converted by molar mass. Activity calls are given as the source filed them. No cut-off for these calls is given here.

Assays:
Helicobacter pylori [1] = assay: Antibacterial activity against Helicobacter pylori SS1 by CLSI M100-S13 method; format: functional
Procedure, shortened: (§1)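 MICs for H. pylori, C. coli and C. jejuni were determined by a previously described susceptibility method. Compounds were in DMSO at 2% final, and 2% DMSO served as the control.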

Helicobacter pylori [2] = assay: Induction of morphological changes in Helicobacter pylori by phase contrast microscopy; format: functional, organism-based
Procedure, shortened: (§2)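 H. pylori was grown at 37°C in brucella broth with 5% fetal calf serum under microaerophilic gas (5% O2, 10% CO2, 85% N2), then examined for cell shape by phase-contrast microscopy.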

Helicobacter pylori [3] = assay: Antibacterial activity against Helicobacter pylori ARHp80 by CLSI M100-S13 method; format: functional; procedure, shortened: as §1
Helicobacter pylori [4] = assay: Antibacterial activity against HefC-deficient Helicobacter pylori ARHp80 by CLSI M100-S13 method; format: functional; procedure, shortened: as §1
[5] = target: T1, Glutamate racemase (Helicobacter pylori (strain ATCC 700392 / 26695) (Campylobacterpylori)) (UniProt P56068); assay: Inhibition of MurI in flaA mutant Helicobacter pylori Hp80.2 overexpressing MurI gene assessed as microbial growth inhibition by CLSI M100-S13 method
T1 sequence (whole entry): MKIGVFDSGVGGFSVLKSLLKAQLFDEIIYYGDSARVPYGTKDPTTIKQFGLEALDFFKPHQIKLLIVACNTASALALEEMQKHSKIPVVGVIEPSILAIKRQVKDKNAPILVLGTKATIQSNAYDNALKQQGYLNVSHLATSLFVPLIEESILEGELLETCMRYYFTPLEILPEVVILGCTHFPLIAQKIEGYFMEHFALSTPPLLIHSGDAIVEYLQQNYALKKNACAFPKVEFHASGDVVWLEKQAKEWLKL
Procedure, shortened: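 MIC against H. pylori Hp80.2, a strain built in the wild-type ARHp80 background by replacing flaA with a murI expression construct (pSM116) so that flaA-promoter-driven MurI is overexpressed, confirmed by PCR, sequencing and Western blot. The comparison strain is isogenic Hp80.1, which carries the empty construct. Compounds were dissolved in DMSO, 2% final, with 2% DMSO as control.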

Streptococcus pneumoniae = assay: Antibacterial activity against Streptococcus pneumoniae NCTC 7466 by CLSI M100-S13 method; format: functional; conditions: NCTC7466
Procedure, shortened: (§3)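 Broth MICs were run per CLSI guidelines. Compounds were dissolved in DMSO at 2% final concentration, and 2% DMSO alone served as the control.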

Staphylococcus aureus = assay: Antibacterial activity against Staphylococcus aureus by CLSI M100-S13 method; format: functional; procedure, shortened: as §3
Enterococcus faecium = assay: Antibacterial activity against Enterococcus faecium ATCC 19434 by CLSI M100-S13 method; format: functional; procedure, shortened: as §3
Haemophilus influenzae = assay: Antibacterial activity against Haemophilus influenzae ATCC 51907 by CLSI M100-S13 method; format: functional; procedure, shortened: as §3
Moraxella catarrhalis = assay: Antibacterial activity against Moraxella catarrhalis ATCC 43617 by CLSI M100-S13 method; format: functional; procedure, shortened: as §3
Escherichia coli = assay: Antibacterial activity against Escherichia coli by CLSI M100-S13 method; format: functional; procedure, shortened: as §3
[6] = system: Fusobacterium necrophorum; assay: Antibacterial activity against Fusobacterium necrophorum clinical isolate by CLSI M100-S13 method; format: functional
Procedure, shortened: (§4)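 Anaerobic MICs run by CLSI broth microdilution guidelines for Bacteroides fragilis. Compounds were dissolved in DMSO at 2% final in all wells, and 2% DMSO served as the solvent control.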

[7] = target: T1, Glutamate racemase (Helicobacter pylori (strain ATCC 700392 / 26695) (Campylobacterpylori)); assay: Inhibition of MurI in Helicobacter pylori assessed as morphological change at 2 times MIC by phase contrast microscopy; procedure, shortened: as §2
Bacteroides fragilis = assay: Antibacterial activity against Bacteroides fragilis ATCC 25285 by CLSI M11-S13 broth microdilution method; format: functional; procedure, shortened: as §4
Fusobacterium mortiferum = assay: Antibacterial activity against Fusobacterium mortiferum clinical isolate by CLSI M100-S13 method; format: functional; procedure, shortened: as §4
[8] = system: Bacteroides thetaiotaomicron; assay: Antibacterial activity against Bacteroides thetaiotaomicron clinical isolate by CLSI M100-S13 method; format: functional; procedure, shortened: as §4
Lactobacillus jensenii = assay: Antibacterial activity against Lactobacillus jensenii clinical isolate by CLSI M100-S13 method; format: functional
Campylobacter coli = assay: Antibacterial activity against Campylobacter coli ATCC 33559 by CLSI M100-S13 method; format: functional; procedure, shortened: as §1
Clostridioides difficile = assay: Antibacterial activity against Clostridium difficile clinical isolate by CLSI M100-S13 method; format: functional; procedure, shortened: as §4
Campylobacter jejuni = assay: Antibacterial activity against Campylobacter jejuni ATCC 33560 by CLSI M100-S13 method; format: functional; procedure, shortened: as §1
[9] = system: Prevotella melaninogenica; assay: Antibacterial activity against Prevotella melaninogenica clinical isolate by CLSI M100-S13 method; format: functional; procedure, shortened: as §4

Structure (SMILES)	MIC (Helicobacter pylori [1]) [µg/mL]	MIC (Helicobacter pylori [3]) [µg/mL]	MIC (Helicobacter pylori [4]) [µg/mL]	MIC [5] [µg/mL]	MIC (Streptococcus pneumoniae) [µg/mL]	MIC (Staphylococcus aureus) [µg/mL]	MIC (Enterococcus faecium) [µg/mL]	MIC (Haemophilus influenzae) [µg/mL]	MIC (Moraxella catarrhalis) [µg/mL]	MIC (Escherichia coli) [µg/mL]	also measured
CN(C)[C@@H]1C(O)=C(C(N)=O)C(=O)[C@@]2(O)C(O)=C3C(=O)c4c(O)cccc4[C@@](C)(O)[C@H]3C[C@@H]12 [TETRACYCLINE]	0.25 (≈ 0.563 µM)	0.13 (≈ 0.293 µM)	0.015 (≈ 0.0338 µM)	0.13 (≈ 0.293 µM)							Activity (Helicobacter pylori [2]): Active
CC(C)Cn1c(=O)n(C)c(=O)c2c(-c3ccncc3)n(Cc3cccc4ccccc34)nc21	4 (≈ 9.1 µM)	4 (≈ 9.1 µM)	1 (≈ 2.28 µM)	8 (≈ 18.2 µM)	> 64	> 64	> 64	> 64	> 64	> 64	
C#CCn1c(=O)c2c(-c3cncn3C)n(Cc3ccnc4ccc(Cl)cc34)nc2n(CC2CC2)c1=O	2 (≈ 4 µM)	1 (≈ 2 µM)	0.25 (≈ 0.5 µM)	8 (≈ 16 µM)		> 64				> 64	
CONC(=O)c1cc(-c2c3c(=O)n(C)c(=O)n(CC4CC4)c3nn2Cc2c[nH]c3ccc(C)cc23)n(C)c1	16 (≈ 31 µM)	16 (≈ 31 µM)	0.25 (≈ 0.485 µM)		> 32	> 64	> 32	> 32	> 32	> 64	
Cn1cc(C#N)cc1-c1c2c(=O)n(C)c(=O)n(CC3CC3)c2nn1Cc1ccnc2ccc(Cl)cc12	1 (≈ 2 µM)	0.5 (≈ 1 µM)	0.25 (≈ 0.5 µM)	4 (≈ 8 µM)		> 64				> 64	MIC [6]: > 64 µg/mL; Activity [7]: Non-toxic; MIC (Bacteroides fragilis): > 64 µg/mL; MIC (Fusobacterium mortiferum): > 64 µg/mL; MIC [8]: > 64 µg/mL; MIC (Lactobacillus jensenii): > 64 µg/mL; MIC (Campylobacter coli): > 64 µg/mL; MIC (Clostridioides difficile): > 64 µg/mL; MIC (Campylobacter jejuni): > 64 µg/mL; MIC [9]: > 64 µg/mL
C#CCn1c(=O)c2c(-c3cc(C#N)cn3C)n(Cc3cc(C#N)nc4ccc(Cl)cc34)nc2n(CC2CC2)c1=O	2 (≈ 3.64 µM)	1 (≈ 1.82 µM)	0.5 (≈ 0.911 µM)	> 64		> 64				> 64	
Cn1cc([S+](C)[O-])cc1-c1c2c(=O)n(C)c(=O)n(CC3CC3)c2nn1Cc1ccnc2ccc(Cl)cc12 (configuration not stated)	16 (≈ 29.8 µM)	8 (≈ 14.9 µM)	0.25 (≈ 0.466 µM)	16 (≈ 29.8 µM)	> 64	> 64	> 64	> 64	> 64	> 64	
